Results from ChEMBL document CHEMBL1129945, “New 2-piperazinylbenzimidazole derivatives as 5-HT3 antagonists. Synthesis and pharmacological evaluation” (J Med Chem, 1997).

Experiments:
[1] = target: 5-hydroxytryptamine receptor 4 (Cavia porcellus, UniProt O70528); assay: In vitro by displacement of [3H]GR-113808 from 5-hydroxytryptamine 4 receptor on guinea pig striatal membrane; design: species or system Striatum
Summary of the method: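 Striatal membranes from male Dunkin-Hartley guinea pigs (350-400 g) in 50 mM Hepes pH 7.4, 800-900 µg protein. Nonspecific binding with 10 µM 5-HT. Incubation 30 min at 25 °C, then filtration and scintillation counting. Triplicate, 10-12 concentrations, two experiments. IC50 and Ki calculated.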

[2] = target: T1, 5-hydroxytryptamine receptor 1A (Rattus norvegicus, UniProt P19327); assay: In vitro by displacement of [3H]8-OH-DPAT from 5-hydroxytryptamine 1A receptor on rat cortical membrane
T1 sequence (P19327 whole entry): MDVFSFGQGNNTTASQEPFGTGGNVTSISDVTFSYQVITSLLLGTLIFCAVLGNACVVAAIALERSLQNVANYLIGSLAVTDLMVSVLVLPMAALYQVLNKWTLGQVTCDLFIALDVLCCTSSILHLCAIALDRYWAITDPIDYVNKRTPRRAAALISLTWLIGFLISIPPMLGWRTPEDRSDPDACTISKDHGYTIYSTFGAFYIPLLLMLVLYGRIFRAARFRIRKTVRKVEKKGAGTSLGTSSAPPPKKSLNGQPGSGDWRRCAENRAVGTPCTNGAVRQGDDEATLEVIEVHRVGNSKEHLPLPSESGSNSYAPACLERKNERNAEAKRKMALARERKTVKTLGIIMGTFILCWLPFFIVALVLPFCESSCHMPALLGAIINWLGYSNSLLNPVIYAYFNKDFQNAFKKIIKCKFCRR
Summary of the method: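 Cerebral cortex membranes from adult male Wistar rats (220-280 g) in 50 mM Tris-HCl with 4 mM CaCl2, 0.1% ascorbate and 10 µM pargyline. [3H]8-OH-DPAT at 1.5 nM final. Nonspecific binding with 10 µM 5-HT. Incubation 30 min at 37 °C. Triplicate, 10-12 concentrations, two experiments. IC50 and Ki calculated.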

[3] = target: 5-hydroxytryptamine receptor 2A (Rattus norvegicus, UniProt P14842); assay: Binding affinity was evaluated in vitro by displacement of [3H]ketanserin from 5-hydroxytryptamine 2A receptor on rat cortical membrane
Sequence of 5-hydroxytryptamine receptor 2A (P14842 whole entry): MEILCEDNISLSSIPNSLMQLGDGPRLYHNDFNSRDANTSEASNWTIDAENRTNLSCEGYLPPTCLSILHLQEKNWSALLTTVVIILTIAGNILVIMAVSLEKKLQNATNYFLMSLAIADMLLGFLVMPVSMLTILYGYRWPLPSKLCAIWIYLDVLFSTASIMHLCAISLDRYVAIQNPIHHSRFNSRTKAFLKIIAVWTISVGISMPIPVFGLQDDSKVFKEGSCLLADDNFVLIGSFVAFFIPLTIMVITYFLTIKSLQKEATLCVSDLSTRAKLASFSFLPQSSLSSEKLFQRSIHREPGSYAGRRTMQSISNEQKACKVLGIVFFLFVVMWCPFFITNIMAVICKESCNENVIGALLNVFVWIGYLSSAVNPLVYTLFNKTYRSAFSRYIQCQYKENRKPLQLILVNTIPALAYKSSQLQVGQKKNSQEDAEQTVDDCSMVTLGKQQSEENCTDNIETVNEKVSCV
Summary of the method: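 Prefrontal cortex membranes from adult male Wistar rats (220-280 g), final dilution 1:60 wt/vol in 50 mM Tris-HCl. Displacer added in Tris-HCl with 10% ethanol. [3H]ketanserin at 0.8 nM final. Nonspecific binding with 1 µM methysergide. Triplicate competition, 10-12 displacer concentrations, two separate experiments. Filtration and scintillation counting. IC50 and Ki calculated.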

[4] = target: T2, Serotonin 3 (5-HT3) receptor (Rattus norvegicus, UniProt P35563+Q9JJ16); assay: In vitro by displacement of [3H]LY-278584 from 5-hydroxytryptamine 3 receptor on rat entorhinal cortex
T2 sequence (P35563 whole entry): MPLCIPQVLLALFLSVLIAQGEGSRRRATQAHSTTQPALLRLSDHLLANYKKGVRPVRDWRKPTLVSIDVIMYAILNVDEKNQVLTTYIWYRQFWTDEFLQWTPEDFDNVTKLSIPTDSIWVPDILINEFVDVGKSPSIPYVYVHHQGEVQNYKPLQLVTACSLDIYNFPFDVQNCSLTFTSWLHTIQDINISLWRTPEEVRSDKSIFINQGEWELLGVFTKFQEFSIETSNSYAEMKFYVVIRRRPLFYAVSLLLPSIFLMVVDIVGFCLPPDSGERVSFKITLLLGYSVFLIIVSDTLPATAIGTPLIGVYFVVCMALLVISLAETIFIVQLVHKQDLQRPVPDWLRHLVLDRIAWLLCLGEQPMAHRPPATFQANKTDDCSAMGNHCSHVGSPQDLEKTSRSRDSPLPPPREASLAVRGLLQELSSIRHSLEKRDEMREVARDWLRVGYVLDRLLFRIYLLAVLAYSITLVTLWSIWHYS
T2 sequence (Q9JJ16 whole entry): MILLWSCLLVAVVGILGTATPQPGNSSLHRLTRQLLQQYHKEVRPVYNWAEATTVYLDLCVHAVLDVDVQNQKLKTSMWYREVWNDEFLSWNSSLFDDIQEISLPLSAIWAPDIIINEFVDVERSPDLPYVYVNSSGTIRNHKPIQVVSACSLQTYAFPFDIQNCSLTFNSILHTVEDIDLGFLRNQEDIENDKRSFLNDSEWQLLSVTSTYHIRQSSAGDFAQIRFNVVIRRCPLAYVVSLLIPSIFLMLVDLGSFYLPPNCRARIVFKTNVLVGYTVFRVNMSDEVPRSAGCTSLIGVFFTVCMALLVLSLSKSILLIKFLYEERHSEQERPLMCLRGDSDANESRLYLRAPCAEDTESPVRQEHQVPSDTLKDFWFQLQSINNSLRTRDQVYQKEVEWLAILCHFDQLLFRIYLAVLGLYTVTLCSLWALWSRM
Summary of the method: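 Entorhinal cortex membranes from male Wistar rats (220-280 g), 500-600 µg protein, in 50 mM Tris-HCl with 5 mM CaCl2, 0.1% ascorbate and 10 µM pargyline. Nonspecific binding with 10 µM 5-HT. Incubation 30 min at 25 °C. Triplicate, 10-12 concentrations, two experiments. IC50 and Ki calculated.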

D(2) dopamine receptor = D(2) dopamine receptor (Rattus norvegicus, UniProt P61169); assay: In vitro by displacement of [3H]raclopride from Dopamine receptor D2 on rat striatal membrane; design: species or system Striatum
Sequence of D(2) dopamine receptor (P61169 whole entry): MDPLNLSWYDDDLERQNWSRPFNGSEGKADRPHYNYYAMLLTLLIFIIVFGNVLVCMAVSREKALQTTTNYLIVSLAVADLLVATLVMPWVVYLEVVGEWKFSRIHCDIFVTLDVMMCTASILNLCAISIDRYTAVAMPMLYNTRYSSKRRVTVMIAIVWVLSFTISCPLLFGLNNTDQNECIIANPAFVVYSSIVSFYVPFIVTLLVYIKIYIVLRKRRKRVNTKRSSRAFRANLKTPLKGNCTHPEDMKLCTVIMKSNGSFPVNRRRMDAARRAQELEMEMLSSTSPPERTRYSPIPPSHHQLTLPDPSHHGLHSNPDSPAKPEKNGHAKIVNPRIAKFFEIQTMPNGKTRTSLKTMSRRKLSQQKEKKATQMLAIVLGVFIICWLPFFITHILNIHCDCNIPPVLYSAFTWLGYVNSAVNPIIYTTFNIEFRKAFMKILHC

Rattus norvegicus = assay: In vivo effective dose against Bezold-Jarisch reflex evoked by 5-HT in urethane-anesthetized rats; type: functional
Summary of the method: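 Bradycardia induced by iv bolus of 5-HT 30 µg/kg. Antagonist or saline given iv (1 mL/kg) after recovery, and 5-HT challenge repeated 5 min later. Heart rate taken from the carotid pressure signal. ED50 in µg/kg iv by linear regression from 3-5 doses, 4-5 rats per dose.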

Sequence of 5-hydroxytryptamine receptor 4 (O70528 whole entry): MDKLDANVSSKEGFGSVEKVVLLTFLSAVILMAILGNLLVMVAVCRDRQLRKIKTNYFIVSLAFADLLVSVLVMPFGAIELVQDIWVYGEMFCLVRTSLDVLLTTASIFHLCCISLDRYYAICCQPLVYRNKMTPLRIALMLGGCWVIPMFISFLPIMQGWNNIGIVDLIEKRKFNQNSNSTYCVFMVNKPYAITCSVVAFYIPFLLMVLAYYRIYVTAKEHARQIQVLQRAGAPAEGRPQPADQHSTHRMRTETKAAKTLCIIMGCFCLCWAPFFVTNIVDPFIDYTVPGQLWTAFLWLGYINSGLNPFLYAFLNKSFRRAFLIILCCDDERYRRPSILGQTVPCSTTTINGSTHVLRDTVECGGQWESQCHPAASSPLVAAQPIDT

## O=C(OCCN1CCCCC1)c1c[nH]c2ccccc12
[1]
  Ki: 1 nM

## Clc1ccc2c(c1)nc(N1CCNCC1)n2Cc1ccccc1
[2]
  Ki: > 1000 nM
[3]
  Ki: > 1000 nM

## COc1cccc2nc(N3CCNCC3)n(Cc3ccccc3)c12
[2]
  Ki: > 1000 nM
[3]
  Ki: > 1000 nM

## Cc1ccc2c(c1)nc(N1CCNCC1)n2Cc1ccccc1
[2]
  Ki: > 1000 nM
[3]
  Ki: > 1000 nM

## Oc1ccc2nc(N3CCNCC3)n(Cc3ccccc3)c2c1
[2]
  Ki: > 1000 nM
[3]
  Ki: > 1000 nM

## c1ccc2c(c1)nc(N1CCNCC1)n2C1CC1
[2]
  Ki: > 1000 nM
[3]
  Ki: > 1000 nM

## CCCn1c(N2CCNCC2)nc2ccccc21
[2]
  Ki: > 1000 nM
[3]
  Ki: > 1000 nM

## Cn1c(N2CCNCC2)nc2ccccc21
[2]
  Ki: > 1000 nM
[3]
  Ki: > 1000 nM
[1]
  Ki: > 1000 nM
[4]
  Ki: 50.1 nM
D(2) dopamine receptor
  Ki: > 1000 nM
Rattus norvegicus
  ED50: 5.3 µg/kg

## Oc1ccc2c(c1)nc(N1CCNCC1)n2Cc1ccccc1
[2]
  Ki: > 1000 nM
[3]
  Ki: > 1000 nM

## COc1ccc2c(c1)nc(N1CCNCC1)n2Cc1ccccc1
[2]
  Ki: > 1000 nM
[3]
  Ki: > 1000 nM

## Fc1ccc2c(c1)nc(N1CCNCC1)n2Cc1ccccc1
[2]
  Ki: > 1000 nM
[3]
  Ki: > 1000 nM

## COc1cccc2c1nc(N1CCNCC1)n2Cc1ccccc1
[2]
  Ki: > 1000 nM
[3]
  Ki: > 1000 nM

## Clc1cc2nc(N3CCNCC3)n(Cc3ccccc3)c2cc1Cl
[2]
  Ki: > 1000 nM
[3]
  Ki: > 1000 nM

## CCn1c(N2CCNCC2)nc2ccccc21
[2]
  Ki: > 1000 nM
[3]
  Ki: > 1000 nM

## COc1ccc2nc(N3CCNCC3)n(Cc3ccccc3)c2c1
[2]
  Ki: > 1000 nM
[3]
  Ki: > 1000 nM

## Cc1cc2nc(N3CCNCC3)n(Cc3ccccc3)c2cc1C
[2]
  Ki: > 1000 nM
[3]
  Ki: > 1000 nM

## c1ccc(Cn2c(N3CCNCC3)nc3ccccc32)cc1 [LERISETRON]
[2]
  Ki: > 1000 nM
[3]
  Ki: > 1000 nM
Rattus norvegicus
  ED50: 2 µg/kg

## CN1[C@@H]2CC[C@H]1C[C@@H](OC(=O)c1c[nH]c3ccccc13)C2 [TROPISETRON]
[4]
  Ki: 1.58 nM
Rattus norvegicus
  ED50: 1.7 µg/kg
